UPR CHOP act: apoptotic UPR (CHOP) activation; CHO-CHOP luciferase reporter, luminescence; percent of tunicamycin response over DMSO baseline; activation, % at 10 µM; hit rate 0.34% among 330,000; AID 449763;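 active means at 10 µM dose, activation of 40% or more, normalized to positive control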
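assay system = CHO CHOP reporter cells | amount = 500 CHO-CHOP cells per well | buffer or medium = F12 with 10% FBS | incubation = 16-18 h cell attachment, then 6 h compound exposure, 37 °C | detection = luminescence read with Steady-Glo | read-out = percent activation relative to tunicamycin control | controls = tunicamycin high control, DMSO low control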
UPR XBP1 act: adaptive UPR (XBP1) activation | CHO-XBP1 luciferase reporter, IRE1-XBP1 UPR activation, luminescence; percent of tunicamycin response, DMSO as zero | activation, % at 20 µM | hit rate 0.33% among 330,000 | AID 463104;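 active means versus positive control, 20 µM dose yields 30% or more activation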
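Signal: luciferase luminescence; Assay system: CHO-XBP1 luciferase reporter cells; Amount: one thousand reporter cells per well; Dosing: 20 µM single concentration, DMSO 1%; Benchmarks: high control tunicamycin 10 µg/mL final, low control DMSO vehicle only; Schedule: 6 h compound exposure at 37 °C, 5% CO2; Evaluation: percent activation relative to tunicamycin reference.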
iPSC survival up: hiPSC single-cell survival enhancement. ATPlite luminescence; 100% = ROCK inhibitor wells, 0% = DMSO. survival enhancement, % at 20 µM. hit rate 0.044% among 360,000. AID 602274; in the data active means survival enhancement above about 18%;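 further: cells exposed to compounds for 16 hours before the ATP read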
CHOP inh: inhibitors of CHOP induction in ER stress response; CHO-K1 CHOP-promoter luciferase, tunicamycin-induced, 15-18 h; inhibition, % at 10 µM; hit rate 3.8% among 220,000; AID 2732;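 active means compounds that reduced the stress-induced luciferase reporter signal by more than about 70% of percent inhibition, limit read from the data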
Cardio protect: myocardial damage modulation in H9c2 cells | H9c2 cardiomyocytes, H2O2 injury protection, ATPLite, 2 h | protection from H2O2 cell death, % at 20 µM | hit rate 0.63% among 360,000 | AID 588492;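 active means compounds giving at least 50% protection of heart cells from peroxide-induced death in the single-dose screen, raw or plate-pattern-corrected value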
XBP1 UPR conf: adaptive UPR (XBP1) activation, confirmed; shares compounds with UPR XBP1 act; CHO-XBP1 IRE1-XBP1 luciferase reporter, luminescence; activation, % at 20 µM; hit rate 63% among 1,000; AID 485299;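 active means reporter signal at least 30% of the positive control's activation in two or more of four replicate wells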
Each line names hits and unclear results; the compound was inactive in the other large screens (follow-up assays come after a bar, where shown). The sample as a whole holds a higher share of hits than the screen did.

CN(CCc1ccccc1)C(=O)c1cccc(NC(=O)Cc2cccc(NC(=O)C3CCCN(C(=O)C4CCCC4)C3)c2)c1 (stereo not given)	none (no result: UPR CHOP act, UPR XBP1 act, CHOP inh)
COc1ccc(CN2CCC3CC2c2cc(-c4cccc(C)c4)ccc23)cc1 (stereo not given)	none (no result: UPR CHOP act, UPR XBP1 act, CHOP inh)
CC1(C)Cc2c(c(N3CCOCC3)nc3sc4c(NCC5CCCO5)nnnc4c23)CS1 (stereo not given)	UPR XBP1 act 33 | XBP1 UPR conf inactive
Cc1nc2[nH]c(=S)[nH]c2c(=O)[nH]1	none (no result: UPR CHOP act, UPR XBP1 act, CHOP inh)
CCOC(=O)c1sc2nc(NC(=O)C3CCCCC3)sc2c1C	none
CCOc1ccccc1CNC(=O)C1CCN(c2nnc(C)c3c(C)n(-c4ccc(C)cc4)nc23)CC1	UPR XBP1 act 64 (no result: CHOP inh) | XBP1 UPR conf 85
COc1ccc(NC(=O)CSc2nc3ccc(Nc4nc(N5CCOCC5)nc(N5CCOCC5)n4)cc3s2)cc1	UPR XBP1 act 58 (no result: CHOP inh) | XBP1 UPR conf 31
CCOC(=O)c1cc2c(ccn2-c2ccc(F)cc2)n1CC(=O)N1CCN(C(=O)c2ccco2)CC1	UPR XBP1 act 45 | XBP1 UPR conf inactive
O=C(Nc1ccc2oc(-c3cccnc3)nc2c1)c1ccco1	none
CC(O)C1CCC2C3CCC4CC(O)CCC4(C)C3C(=O)CC12C (stereo not given)	none (no result: UPR CHOP act, UPR XBP1 act, CHOP inh)
Cc1ccc(C)c(NC(=S)N=Nc2c(O)n(C)c3ccc(S(=O)(=O)N4CCOCC4)cc23)c1	none
OCCCn1c(C2CCCN2c2nc(-c3ccc(F)cc3)cs2)nc2cc(Cl)c(N3CCCCC3)cc21 (stereo not given)	UPR XBP1 act 100 (no result: CHOP inh) | XBP1 UPR conf 48
O=C(NC(=S)Nc1cccc(Cl)c1N1CCCCC1)c1cccs1	none
COc1ccc(Cc2nnc(N/N=C/c3ccc(N(C)C)cc3)[nH]c2=O)cc1OC	UPR XBP1 act 31 | XBP1 UPR conf 51
c1ccc(CNc2nc(NCc3ccccc3)c3ccccc3n2)cc1	UPR XBP1 act 59 | XBP1 UPR conf inactive
C/C(=N\NC(N)=S)C1=CCC2C3CC[C@H]4CC(O)CC[C@]4(C)C3CC[C@]12C (stereo not given in full)	UPR XBP1 act 41 (no result: CHOP inh) | XBP1 UPR conf inactive
Cc1ccc(C(C[N+](=O)[O-])c2c(-c3ccccc3O)[nH][nH]c2=O)cc1 (stereo not given)	UPR XBP1 act 31 | XBP1 UPR conf inactive
COc1ccc(NC(=O)CSc2nc3n[nH]c(C)c3c(=N)n2-c2ccc(Cl)c(C)c2)cc1OC	UPR XBP1 act 34 (no result: CHOP inh) | XBP1 UPR conf inactive
CCCCCCOc1ccc(/C(C)=N/NC2=NCCN2)cc1[N+](=O)[O-]	UPR XBP1 act 32 | XBP1 UPR conf inactive
C[C@H](CO)N1C[C@H](C)[C@H](CN(C)C(=O)C2CC2)OCc2cnnn2CCCC1=O	none (no result: UPR CHOP act, UPR XBP1 act, CHOP inh)
O=C(Nc1ccc2c(c1)OCO2)c1cc(C2CCCCN2S(=O)(=O)c2ccccc2)on1 (stereo not given)	none (no result: UPR CHOP act, UPR XBP1 act, CHOP inh)
COc1ccc(NC(=O)COC(=O)CCCOc2ccc(Cl)cc2Cl)cc1	UPR XBP1 act 75 | XBP1 UPR conf inactive
O=Nc1c(O)n(Cc2ccccc2)c2ccccc12	none
COc1cccc(N2CCN(C(=S)Nc3ccccc3)CC2)c1	none (no result: CHOP inh)
O=C1C(C=Nc2ccc(F)cc2)=C(O)c2ccccc21	none
O=C(Oc1ccccc1/C=C\C(=O)c1cc2ccccc2o1)c1cccc(F)c1	UPR XBP1 act 39 | XBP1 UPR conf 60
COc1ccccc1Cn1c(C)c(C(=O)NCCC#N)sc1=O	none (no result: UPR CHOP act, UPR XBP1 act, CHOP inh)
CNC(=O)c1ccc(-n2nc(C)cc2-c2ccccc2)cc1	UPR XBP1 act 44 | XBP1 UPR conf inactive
Cc1cc(C)n2c(=O)c3ccc(Cl)cc3nc2c1C#N	none
CCOc1ccc(C(=O)Nc2cc(-c3nc4ccccc4[nH]3)ccc2Cl)cc1[N+](=O)[O-]	UPR XBP1 act 35, CHOP inh 79 | XBP1 UPR conf 535
CC(C)=CCc1c2c(c3occ(-c4ccc(O)cc4)c(=O)c3c1O)C=CC(C)(C)O2	UPR XBP1 act 56, CHOP inh 76 | XBP1 UPR conf 50
COC(=O)c1sc(-c2ccccc2)cc1NC(=O)c1ccc(F)cc1	UPR XBP1 act 61 | XBP1 UPR conf inactive
COc1ccc(-c2c(C(C)=O)c(C)nc3sc4c(c23)NC(c2ccccc2)NC4=O)cc1 (stereo not given)	UPR XBP1 act 60 | XBP1 UPR conf inactive
Cc1ccccc1OCC(O)CNC1CCC(NCC(O)COc2ccccc2C)CC1 (stereo not given)	UPR CHOP act 56, UPR XBP1 act 43 (no result: CHOP inh) | XBP1 UPR conf inactive
O=c1cc(N2CCCCC2)c(-c2ccccc2)nn1Cc1ccc(Cl)cc1Cl	none
Cc1ccc2c(n1)sc1c(-c3ccc(Br)cc3)c(C#N)c(N)nc12	UPR XBP1 act 61, CHOP inh 82 | XBP1 UPR conf 43
N#Cc1ccccc1/C=N/Nc1nc(-c2ccccc2)c2cc(Cl)ccc2n1	UPR XBP1 act 62, CHOP inh 89 | XBP1 UPR conf 102
CCCCOc1ccccc1NC(=O)Cn1c(-c2nonc2N)nc2ccccc21	UPR XBP1 act 101 (no result: CHOP inh) | XBP1 UPR conf 82
CCc1ccc(C(=O)NNC(=O)CCc2nc3ccccc3c(=O)[nH]2)cc1	none (no result: CHOP inh)
CC1CCC2(CC1)NC(=O)N(CC(=O)Nc1ccc(N3CCCCC3)cc1)C2=O (stereo not given)	none (no result: UPR CHOP act, UPR XBP1 act, CHOP inh)
CCOc1ccc(C(=O)Nc2cc(C)c3c(=O)oc4ccccc4c3n2)cc1	UPR XBP1 act 52 | XBP1 UPR conf inactive
COc1ccc(-c2ccc3c(c2)S(=O)(=O)c2cccc(C(=O)NCCOc4ccccc4Cl)c2C3=O)cc1OC	UPR XBP1 act 94 (no result: CHOP inh) | XBP1 UPR conf 46
COc1ccc(/C=N/NC(=O)Nc2cccc3nsnc23)cc1OC	UPR XBP1 act 74, CHOP inh 83 | XBP1 UPR conf inactive
O=C(c1ccc(N2C(=O)c3ccccc3C2=O)cc1)N1CCCCC1	none (no result: CHOP inh)
CC(C)(COC(=O)c1ccccc1)N1CC2CCC(C1)O2	none (no result: UPR CHOP act, UPR XBP1 act, CHOP inh)
CCOc1ccccc1NC(=O)Cn1cnc2c(cnn2-c2ccc(C)c(C)c2)c1=O	none
Cn1c(=O)[nH]c(=O)c2c1nc(N1CCc3ccccc3C1)n2CCSc1nc2ccccc2s1	UPR XBP1 act 34 | XBP1 UPR conf inactive
Cc1cc2nc(CCN3CCOCC3)n(S(=O)(=O)c3ccc(C(C)(C)C)cc3)c2cc1C	UPR XBP1 act 32 | XBP1 UPR conf inactive
Cc1ccccc1CC(=O)N1CCC(CCC(=O)NC2CC2)CC1	none (no result: UPR CHOP act, UPR XBP1 act, CHOP inh)
CCc1cc2c(N=Nc3c(O)[nH]c4ccccc34)ncnc2s1	UPR XBP1 act 35 | XBP1 UPR conf inactive
N#CCCn1cc(/C=N/O)c(-c2ccc(Cl)cc2)n1	UPR XBP1 act 109 | XBP1 UPR conf inactive
Cc1ccc(-c2noc(CSc3nnc(Cc4cccs4)n3-c3ccccc3)n2)cc1	none
O=C(NCC(=O)N1CCN(c2ncccn2)CC1)c1ccccc1OC(F)F	none (no result: CHOP inh)
